From ChEMBL document CHEMBL3864165, “Design, synthesis, and AChE inhibitory activity of new benzothiazole-piperazines” (Bioorg Med Chem Lett, 2016)

What was measured:
[1] = molecular target: Acetylcholinesterase (Electrophorus electricus) (UniProt O42275); experiment: Inhibition of electric eel AChE at 10^-6 M preincubated for 15 mins followed by acetylthiocholine iodide substrate addition measured for 5 mins by Ellman's spectrophotometric method relative to control
[2] = molecular target: T1, Acetylcholinesterase (Electrophorus electricus, UniProt O42275); experiment: Inhibition of electric eel AChE preincubated for 15 mins followed by acetylthiocholine iodide substrate addition measured for 5 mins by Ellman's spectrophotometric method
[3] = molecular target: Acetylcholinesterase (Electrophorus electricus) (UniProt O42275); experiment: Inhibition of electric eel AChE at 10^-7 M preincubated for 15 mins followed by acetylthiocholine iodide substrate addition measured for 5 mins by Ellman's spectrophotometric method relative to control
[4] = molecular target: Acetylcholinesterase (Electrophorus electricus) (UniProt O42275); experiment: Inhibition of electric eel AChE at 10^-3 M preincubated for 15 mins followed by acetylthiocholine iodide substrate addition measured for 5 mins by Ellman's spectrophotometric method relative to control
[5] = molecular target: Acetylcholinesterase (Electrophorus electricus) (UniProt O42275); experiment: Inhibition of electric eel AChE at 10^-4 M preincubated for 15 mins followed by acetylthiocholine iodide substrate addition measured for 5 mins by Ellman's spectrophotometric method relative to control
[6] = molecular target: T1, Acetylcholinesterase; experiment: Mixed-type inhibition of electric eel AChE preincubated for 15 mins followed by acetylthiocholine iodide substrate addition measured for 5 mins by Lineweaver-Burk plot analysis
Outline: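 Substrate-velocity curves recorded with and without inhibitor, with initial velocities measured at acetylthiocholine (ATC) concentrations from 600 µM down to 18.75 µM. Data analysed as 1/V plots. Ki taken as the x-axis intercept of a secondary plot of 1/V versus inhibitor concentration.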

[7] = Cytotoxicity against mouse NIH/3T3 cells after 24 hrs by MTT assay
[8] = Ratio of compound IC50 to donepezil IC50 for mouse NIH/3T3 cells; assay type: ADME, cell-based; settings: read-out: Ratio IC50
[9] = test system: Salmonella typhimurium; experiment: Genotoxicity in Salmonella typhimurium TA98 assessed as increase in number of revertants at 0.156 mg/ml in presence of aroclor-1254-induced Sprague-Dawley rat liver S9 fraction by Ames-MPF assay relative to control; assay type: toxicity, organism-based; settings: salmonella enterica subsp. enterica serovar typhimurium
Outline: (§1)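 Ames MPF microplate fluctuation format, run with and without S9 metabolic activation. The read-out is the count of positive (revertant) wells. A run is accepted only when positive controls give more than 25 positive wells and negative controls give fewer than eight.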

[10] = test system: Salmonella typhimurium; experiment: Genotoxicity in Salmonella typhimurium TA98 assessed as increase in number of revertants at 0.3125 mg/ml in presence of aroclor-1254-induced Sprague-Dawley rat liver S9 fraction by Ames-MPF assay relative to control; assay type: toxicity, organism-based; settings: salmonella enterica subsp. enterica serovar typhimurium; outline: as §1
[11] = test system: Salmonella typhimurium; experiment: Genotoxicity in Salmonella typhimurium TA98 assessed as increase in number of revertants at 0.625 mg/ml in presence of aroclor-1254-induced Sprague-Dawley rat liver S9 fraction by Ames-MPF assay relative to control; assay type: toxicity, organism-based; settings: salmonella enterica subsp. enterica serovar typhimurium; outline: as §1
[12] = test system: Salmonella typhimurium; experiment: Genotoxicity in Salmonella typhimurium TA98 assessed as increase in number of revertants at 1.25 mg/ml in presence of aroclor-1254-induced Sprague-Dawley rat liver S9 fraction by Ames-MPF assay relative to control; assay type: toxicity, organism-based; settings: salmonella enterica subsp. enterica serovar typhimurium; outline: as §1
[13] = test system: Salmonella typhimurium; experiment: Genotoxicity in Salmonella typhimurium TA98 assessed as increase in number of revertants at 2.5 mg/ml in presence of aroclor-1254-induced Sprague-Dawley rat liver S9 fraction by Ames-MPF assay relative to control; assay type: toxicity, organism-based; settings: salmonella enterica subsp. enterica serovar typhimurium; outline: as §1
[14] = test system: Salmonella typhimurium; experiment: Genotoxicity in Salmonella typhimurium TA98 assessed as increase in number of revertants at 5 mg/ml in presence of aroclor-1254-induced Sprague-Dawley rat liver S9 fraction by Ames-MPF assay relative to control; assay type: toxicity, organism-based; settings: salmonella enterica subsp. enterica serovar typhimurium; outline: as §1
[15] = test system: Salmonella typhimurium; experiment: Genotoxicity in Salmonella typhimurium TA98 assessed as increase in number of revertants at 0.156 mg/ml in absence of aroclor-1254-induced Sprague-Dawley rat liver S9 fraction by Ames-MPF assay relative to control; assay type: toxicity, organism-based; settings: salmonella enterica subsp. enterica serovar typhimurium; outline: as §1
[16] = test system: Salmonella typhimurium; experiment: Genotoxicity in Salmonella typhimurium TA98 assessed as increase in number of revertants at 0.3125 mg/ml in absence of aroclor-1254-induced Sprague-Dawley rat liver S9 fraction by Ames-MPF assay relative to control; assay type: toxicity, organism-based; settings: salmonella enterica subsp. enterica serovar typhimurium; outline: as §1
[17] = test system: Salmonella typhimurium; experiment: Genotoxicity in Salmonella typhimurium TA98 assessed as increase in number of revertants at 0.625 mg/ml in absence of aroclor-1254-induced Sprague-Dawley rat liver S9 fraction by Ames-MPF assay relative to control; assay type: toxicity, organism-based; settings: salmonella enterica subsp. enterica serovar typhimurium; outline: as §1
[18] = test system: Salmonella typhimurium; experiment: Genotoxicity in Salmonella typhimurium TA98 assessed as increase in number of revertants at 1.25 mg/ml in absence of aroclor-1254-induced Sprague-Dawley rat liver S9 fraction by Ames-MPF assay relative to control; assay type: toxicity, organism-based; settings: salmonella enterica subsp. enterica serovar typhimurium; outline: as §1
[19] = test system: Salmonella typhimurium; experiment: Genotoxicity in Salmonella typhimurium TA98 assessed as increase in number of revertants at 2.5 mg/ml in absence of aroclor-1254-induced Sprague-Dawley rat liver S9 fraction by Ames-MPF assay relative to control; assay type: toxicity, organism-based; settings: salmonella enterica subsp. enterica serovar typhimurium; outline: as §1
[20] = test system: Salmonella typhimurium; experiment: Genotoxicity in Salmonella typhimurium TA98 assessed as increase in number of revertants at 5 mg/ml in absence of aroclor-1254-induced Sprague-Dawley rat liver S9 fraction by Ames-MPF assay relative to control; assay type: toxicity, organism-based; settings: salmonella enterica subsp. enterica serovar typhimurium; outline: as §1
[21] = test system: Salmonella typhimurium; experiment: Genotoxicity in Salmonella typhimurium TA100 assessed as increase in number of revertants at 0.156 mg/ml in presence of aroclor-1254-induced Sprague-Dawley rat liver S9 fraction by Ames-MPF assay relative to control; assay type: toxicity, organism-based; settings: salmonella enterica subsp. enterica serovar typhimurium; outline: as §1
[22] = test system: Salmonella typhimurium; experiment: Genotoxicity in Salmonella typhimurium TA100 assessed as increase in number of revertants at 0.3125 mg/ml in presence of aroclor-1254-induced Sprague-Dawley rat liver S9 fraction by Ames-MPF assay relative to control; assay type: toxicity, organism-based; settings: salmonella enterica subsp. enterica serovar typhimurium; outline: as §1
[23] = test system: Salmonella typhimurium; experiment: Genotoxicity in Salmonella typhimurium TA100 assessed as increase in number of revertants at 0.625 mg/ml in presence of aroclor-1254-induced Sprague-Dawley rat liver S9 fraction by Ames-MPF assay relative to control; assay type: toxicity, organism-based; settings: salmonella enterica subsp. enterica serovar typhimurium; outline: as §1
[24] = test system: Salmonella typhimurium; experiment: Genotoxicity in Salmonella typhimurium TA100 assessed as increase in number of revertants at 1.25 mg/ml in presence of aroclor-1254-induced Sprague-Dawley rat liver S9 fraction by Ames-MPF assay relative to control; assay type: toxicity, organism-based; settings: salmonella enterica subsp. enterica serovar typhimurium; outline: as §1
[25] = test system: Salmonella typhimurium; experiment: Genotoxicity in Salmonella typhimurium TA100 assessed as increase in number of revertants at 2.5 mg/ml in presence of aroclor-1254-induced Sprague-Dawley rat liver S9 fraction by Ames-MPF assay relative to control; assay type: toxicity, organism-based; settings: salmonella enterica subsp. enterica serovar typhimurium; outline: as §1
[26] = test system: Salmonella typhimurium; experiment: Genotoxicity in Salmonella typhimurium TA100 assessed as increase in number of revertants at 5 mg/ml in presence of aroclor-1254-induced Sprague-Dawley rat liver S9 fraction by Ames-MPF assay relative to control; assay type: toxicity, organism-based; settings: salmonella enterica subsp. enterica serovar typhimurium; outline: as §1
[27] = test system: Salmonella typhimurium; experiment: Genotoxicity in Salmonella typhimurium TA100 assessed as increase in number of revertants at 0.156 mg/ml in absence of aroclor-1254-induced Sprague-Dawley rat liver S9 fraction by Ames-MPF assay relative to control; assay type: toxicity, organism-based; settings: salmonella enterica subsp. enterica serovar typhimurium; outline: as §1
[28] = test system: Salmonella typhimurium; experiment: Genotoxicity in Salmonella typhimurium TA100 assessed as increase in number of revertants at 0.3125 mg/ml in absence of aroclor-1254-induced Sprague-Dawley rat liver S9 fraction by Ames-MPF assay relative to control; assay type: toxicity, organism-based; settings: salmonella enterica subsp. enterica serovar typhimurium; outline: as §1
[29] = test system: Salmonella typhimurium; experiment: Genotoxicity in Salmonella typhimurium TA100 assessed as increase in number of revertants at 0.625 mg/ml in absence of aroclor-1254-induced Sprague-Dawley rat liver S9 fraction by Ames-MPF assay relative to control; assay type: toxicity, organism-based; settings: salmonella enterica subsp. enterica serovar typhimurium; outline: as §1
[30] = test system: Salmonella typhimurium; experiment: Genotoxicity in Salmonella typhimurium TA100 assessed as increase in number of revertants at 1.25 mg/ml in absence of aroclor-1254-induced Sprague-Dawley rat liver S9 fraction by Ames-MPF assay relative to control; assay type: toxicity, organism-based; settings: salmonella enterica subsp. enterica serovar typhimurium; outline: as §1
[31] = test system: Salmonella typhimurium; experiment: Genotoxicity in Salmonella typhimurium TA100 assessed as increase in number of revertants at 2.5 mg/ml in absence of aroclor-1254-induced Sprague-Dawley rat liver S9 fraction by Ames-MPF assay relative to control; assay type: toxicity, organism-based; settings: salmonella enterica subsp. enterica serovar typhimurium; outline: as §1
[32] = test system: Salmonella typhimurium; experiment: Genotoxicity in Salmonella typhimurium TA100 assessed as increase in number of revertants at 5 mg/ml in absence of aroclor-1254-induced Sprague-Dawley rat liver S9 fraction by Ames-MPF assay relative to control; assay type: toxicity, organism-based; settings: salmonella enterica subsp. enterica serovar typhimurium; outline: as §1

T1 sequence (O42275 whole entry): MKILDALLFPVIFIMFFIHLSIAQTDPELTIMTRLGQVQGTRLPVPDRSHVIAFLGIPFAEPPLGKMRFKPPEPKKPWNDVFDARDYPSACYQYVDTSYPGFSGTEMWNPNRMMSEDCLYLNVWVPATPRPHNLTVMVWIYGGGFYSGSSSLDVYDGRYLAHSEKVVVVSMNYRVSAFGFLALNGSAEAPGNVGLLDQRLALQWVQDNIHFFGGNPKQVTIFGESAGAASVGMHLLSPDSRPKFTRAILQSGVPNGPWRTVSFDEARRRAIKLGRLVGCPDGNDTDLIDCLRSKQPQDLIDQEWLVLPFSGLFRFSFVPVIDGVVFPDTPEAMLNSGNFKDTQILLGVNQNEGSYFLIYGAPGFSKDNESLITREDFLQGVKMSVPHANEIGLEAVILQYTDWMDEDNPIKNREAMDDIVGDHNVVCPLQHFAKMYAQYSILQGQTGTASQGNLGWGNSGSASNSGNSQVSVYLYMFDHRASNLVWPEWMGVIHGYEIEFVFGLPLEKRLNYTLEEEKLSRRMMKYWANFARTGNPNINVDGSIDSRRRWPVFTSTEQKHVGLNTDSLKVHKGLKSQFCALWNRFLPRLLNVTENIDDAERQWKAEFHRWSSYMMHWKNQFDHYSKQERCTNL
Acetylcholinesterase (Electrophorus electricus), sequence (O42275 24-633 limits assumed): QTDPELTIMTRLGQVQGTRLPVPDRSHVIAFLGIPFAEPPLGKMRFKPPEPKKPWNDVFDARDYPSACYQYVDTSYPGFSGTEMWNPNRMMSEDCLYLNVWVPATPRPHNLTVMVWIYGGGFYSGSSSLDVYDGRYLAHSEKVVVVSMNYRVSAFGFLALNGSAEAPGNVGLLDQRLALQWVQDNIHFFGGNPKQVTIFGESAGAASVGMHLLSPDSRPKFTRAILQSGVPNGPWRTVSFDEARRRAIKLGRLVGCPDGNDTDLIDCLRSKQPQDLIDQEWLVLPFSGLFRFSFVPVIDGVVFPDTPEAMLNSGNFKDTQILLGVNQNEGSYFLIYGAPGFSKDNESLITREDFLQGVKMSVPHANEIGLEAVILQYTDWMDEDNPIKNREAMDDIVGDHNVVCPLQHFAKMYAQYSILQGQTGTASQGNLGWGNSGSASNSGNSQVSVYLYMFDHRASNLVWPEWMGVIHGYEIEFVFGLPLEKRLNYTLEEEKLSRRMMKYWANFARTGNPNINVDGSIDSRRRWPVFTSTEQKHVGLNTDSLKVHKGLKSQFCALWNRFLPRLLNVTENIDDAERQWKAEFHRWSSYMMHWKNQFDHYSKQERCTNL

## COc1cc2nc(NC(=O)CN3CCN(Cc4ccc(C)cc4)CC3)sc2cc1OC
[1]
  inhibition: > 50%
[2]
  IC50: 0.215 µM

## COc1cc2nc(NC(=O)CN3CCN(Cc4ccc(Cl)cc4)CC3)sc2cc1OC
[1]
  inhibition: > 50%
[2]
  IC50: 0.13 µM

## COc1ccc2nc(NC(=O)CN3CCN(CCCN(C)C)CC3)sc2c1
[1]
  inhibition: > 50%
[3]
  inhibition: > 50%
[2]
  IC50: 0.117 µM

## COc1cc2nc(NC(=O)CN3CCN(Cc4ccc(F)cc4)CC3)sc2cc1OC
[1]
  inhibition: > 50%
[2]
  IC50: 0.175 µM

## COc1ccc2nc(NC(=O)CN3CCN(Cc4ccc(Cl)cc4)CC3)sc2c1
[1]
  inhibition: > 50%
[4]
  inhibition: > 95%
[5]
  inhibition: 90%
[2]
  IC50: 0.22 µM

## COc1cc2nc(NC(=O)CN3CCN(Cc4ccc(C(F)(F)F)cc4)CC3)sc2cc1OC
[1]
  inhibition: > 50%
[2]
  IC50: 0.198 µM

## COc1cc2nc(NC(=O)CN3CCN(CCN(C)C)CC3)sc2cc1OC
[1]
  inhibition: > 50%
[3]
  inhibition: > 50%
[4]
  inhibition: > 95%
[5]
  inhibition: 90%
[2]
  IC50: 0.0462 µM
[6]
  Ki: 0.11 µM
[7]; NIH/3T3 cells
  IC50 at 24 h: > 1000 µM
[8]
  selectivity ratio: 3
[9]
  fold change (FC): 0.22
[10]
  fold change (FC): 0.65
[11]
  fold change (FC): 0.97
[12]
  fold change (FC): 0.43
[13]
  fold change (FC): 0
[14]
  fold change (FC): 0
[15]
  fold change (FC): 0.87
[16]
  fold change (FC): 1.14
[17]
  fold change (FC): 1.03
[18]
  fold change (FC): 0.33
[19]
  fold change (FC): 0.33
[20]
  fold change (FC): 0.11
[21]
  fold change (FC): 0.78
[22]
  fold change (FC): 0.55
[23]
  fold change (FC): 0.55
[24]
  fold change (FC): 1.09
[25]
  fold change (FC): 0.55
[26]
  fold change (FC): 0.47
[27]
  fold change (FC): 0.66
[28]
  fold change (FC): 0.49
[29]
  fold change (FC): 0.27
[30]
  fold change (FC): 0.27
[31]
  fold change (FC): 0
[32]
  fold change (FC): 0

## COc1cc2c(cc1OC)C(=O)C(CC1CCN(Cc3ccccc3)CC1)C2 (stereo not drawn) [DONEPEZIL]
[7]; nih3t3
  IC50 at 24 h: 316 µM
